{"source": "ChEMBL document CHEMBL1687827", "about": "“Profiling the Aspergillus fumigatus proteome in response to caspofungin” (2011)", "key": {"Aspergillus fumigatus [1]": {"system": "Aspergillus fumigatus", "test": "Induction of change in extracellular conserved serine-rich protein level in iTRAQ-116 labelled secreted fraction of drug-resistant Aspergillus fumigatus EMFR-S678P at 0.12 ug/ml after 48 hrs in YPD medium by MS (MS/MS) analysis relative to control", "format": "functional", "in_short": "(§1)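 Conidia at 1 × 10⁵/ml were grown at 37°C, shaking at 225 rpm, in YPD with or without 0.12 μg/ml caspofungin for 24 or 48 h. The culture filtrate was kept as the secreted fraction. Mycelia were lysed by French press in HEPES/glycerol/EDTA/PMSF/DTT buffer, and the 5,000 × g pellet was washed to give CW/PM. Proteins were reduced, alkylated and trypsin-digested at 37°C overnight, then iTRAQ-labelled and run by 2D LC-MS/MS. Ratios are the median of unique-peptide ratios, median-normalized, versus the no-drug control.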"}, "Aspergillus fumigatus [2]": {"system": "Aspergillus fumigatus", "test": "Induction of change in cytochrome c protein level in iTRAQ114 labelled secreted fraction of drug-susceptible Aspergillus fumigatus KU80 delta-akuB at 0.12 ug/ml after 24 hrs in YPD medium by MS (MS/MS) analysis relative to control", "format": "functional", "in_short": "(§2)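 Conidia at 1 × 10⁵/ml grown shaking at 37°C in YPD with or without 0.12 μg/ml caspofungin; mycelia filtered at 24 or 48 h. Secreted fraction taken from the filtrate; cell wall/plasma membrane pellet recovered after French-press lysis and a 5,000 × g spin. Proteins trypsin-digested and iTRAQ-labelled, drug vs no-drug channels at each time, then 2D LC-MS/MS. Protein ratio is the median of ratios from uniquely assigned peptides after median normalization.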"}, "Aspergillus fumigatus [3]": {"system": "Aspergillus fumigatus", "test": "Induction of change in 60s ribosomal protein yl17-b protein level in iTRAQ114 labelled secreted fraction of drug-susceptible Aspergillus fumigatus KU80 delta-akuB at 0.12 ug/ml after 24 hrs in YPD medium by MS (MS/MS) analysis relative to control", "format": "functional", "in_short": "as §2"}, "Aspergillus fumigatus [4]": {"system": "Aspergillus fumigatus", "test": "Induction of change in Ribosomal protein S13p/S18e protein level in iTRAQ114 labelled cell wall fraction of drug-susceptible Aspergillus fumigatus KU80 delta-akuB at 0.12 ug/ml after 24 hrs in YPD medium by MS (MS/MS) analysis relative to control", "format": "functional", "in_short": "as §2"}, "Aspergillus fumigatus [5]": {"system": "Aspergillus fumigatus", "test": "Induction of change in 60S ribosomal protein L27e protein level in iTRAQ-118 labelled cell wall fraction of drug-resistant Aspergillus fumigatus EMFR-S678P at 0.12 ug/ml after 24 hrs in YPD medium by MS (MS/MS) analysis relative to control", "format": "functional", "in_short": "as §1"}, "Aspergillus fumigatus [6]": {"system": "Aspergillus fumigatus", "test": "Induction of change in ribosomal protein L26 gene expression in drug-susceptible Aspergillus fumigatus KU80 delta-akuB at 0.12 ug/ml after 24 hrs in YPD medium by microarray analysis relative to control", "format": "functional", "in_short": "(§3)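 Mycelia grown from 1 × 10⁵ conidia/ml in YPD at 37°C, 225 rpm, with or without 0.12 μg/ml caspofungin. Total RNA extracted, DNase-treated; 2 μg labelled per TIGR SOP M007 for whole-genome array hybridization. Three independent experiments with dye flip (6 replicates); >2-fold change deemed significant.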"}, "Aspergillus fumigatus [7]": {"system": "Aspergillus fumigatus", "test": "Induction of change in pyruvate decarboxylase PdcA, putative protein level in iTRAQ-118 labelled cell wall fraction of drug-susceptible Aspergillus fumigatus KU80 delta-akuB at 0.12 ug/ml after 24 hrs in YPD medium by MS (MS/MS) analysis relative to control", "format": "functional", "in_short": "(§4)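 Conidia (1 × 10⁵/ml) grown in YPD, 37°C, 225 rpm, ± 0.12 μg/ml caspofungin; filtrate taken as secreted fraction, French-press lysate 5,000 × g pellet as cell wall/plasma membrane. Trypsin digests 8-plex iTRAQ-labelled (drug-free channels as references), pooled, 2D-chromatography, MS/MS. Median-normalized; protein ratio = median of unique-peptide ratios, log2 normalized.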"}, "Aspergillus fumigatus [8]": {"system": "Aspergillus fumigatus", "test": "Antifungal activity against drug-resistant Aspergillus fumigatus EMFR-S678P assessed as change in hyphal morphology by RPMI medium", "format": "functional", "settings": "read-out: MEC", "in_short": "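CLSI M38-A2 broth microdilution, run in triplicate in RPMI or YPD medium as the line specifies. Caspofungin was dissolved in sterile water. The minimum effective concentration (MEC) was the lowest concentration giving a significant change in hyphal morphology visible to the eye.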"}, "Aspergillus fumigatus [9]": {"system": "Aspergillus fumigatus", "test": "Induction of change in cobalamin-independent methionine synthase MetH/D protein level in iTRAQ-116 labelled secreted fraction of drug-resistant Aspergillus fumigatus EMFR-S678P at 0.12 ug/ml after 48 hrs in YPD medium by MS (MS/MS) analysis relative to control", "format": "functional", "in_short": "as §1"}, "Aspergillus fumigatus [10]": {"system": "Aspergillus fumigatus", "test": "Induction of change in sur7 protein, putative gene expression in drug-susceptible Aspergillus fumigatus KU80 delta-akuB at 0.12 ug/ml after 24 hrs in YPD medium by microarray analysis relative to control", "format": "functional", "in_short": "as §3"}, "Aspergillus fumigatus [11]": {"system": "Aspergillus fumigatus", "test": "Induction of change in hypothetical gene locus AFUA_6G06840 expression in drug-susceptible Aspergillus fumigatus KU80 delta-akuB at 0.12 ug/ml after 48 hrs in YPD medium by microarray analysis relative to control", "format": "functional", "in_short": "as §3"}, "Aspergillus fumigatus [12]": {"system": "Aspergillus fumigatus", "test": "Induction of change in Class III chitinase ChiA1 protein level in iTRAQ114 labelled cell wall fraction of drug-susceptible Aspergillus fumigatus KU80 delta-akuB at 0.12 ug/ml after 24 hrs in YPD medium by MS (MS/MS) analysis relative to control", "format": "functional", "in_short": "as §1"}, "Aspergillus fumigatus [13]": {"system": "Aspergillus fumigatus", "test": "Induction of change in transcriptional repressor TupA/RocA, putative protein level in iTRAQ-118 labelled cell wall fraction of drug-susceptible Aspergillus fumigatus KU80 delta-akuB at 0.12 ug/ml after 24 hrs in YPD medium by MS (MS/MS) analysis relative to control", "format": "functional", "in_short": "as §4"}, "Aspergillus fumigatus [14]": {"system": "Aspergillus fumigatus", "test": "Induction of change in GNAT family acetyltransferase, putative protein level in iTRAQ-118 labelled cell wall fraction of drug-resistant Aspergillus fumigatus EMFR-S678P at 0.12 ug/ml after 24 hrs in YPD medium by MS (MS/MS) analysis relative to control", "format": "functional, organism-based", "in_short": "as §1"}, "Aspergillus fumigatus [15]": {"system": "Aspergillus fumigatus", "test": "Induction of change in 60s ribosomal protein yl17-b gene expression in drug-susceptible Aspergillus fumigatus KU80 delta-akuB at 0.12 ug/ml after 24 hrs in YPD medium by microarray analysis relative to control", "format": "functional", "in_short": "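Mycelia grown in YPD ± 0.12 μg/ml caspofungin (1 × 10⁵ conidia/ml, 37°C, shaking) and harvested at 24 or 48 h. Total RNA extracted, DNase-treated and quality-checked; 2 μg labelled per TIGR SOP M007 and hybridized to whole-genome arrays. Three independent experiments with dye flip (6 replicates); drug vs untreated fold change.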"}, "Aspergillus fumigatus [16]": {"system": "Aspergillus fumigatus", "test": "Induction of change in antigenic mitochondrial protein HSP60, putative protein level in iTRAQ-116 labelled secreted fraction of drug-resistant Aspergillus fumigatus EMFR-S678P at 0.12 ug/ml after 48 hrs in YPD medium by MS (MS/MS) analysis relative to control", "format": "functional", "in_short": "as §1"}, "Aspergillus fumigatus [17]": {"system": "Aspergillus fumigatus", "test": "Induction of change in glycine-rich RNA-binding protein, putative protein level in iTRAQ-118 labelled cell wall fraction of drug-resistant Aspergillus fumigatus EMFR-S678P at 0.12 ug/ml after 24 hrs in YPD medium by MS (MS/MS) analysis relative to control", "format": "functional", "in_short": "as §1"}}, "note": "The source made the active and inactive calls. The calls are words filed in the database; no cut-off is given here."}
{"smiles": "CC[C@H](C)C[C@H](C)CCCCCCCCC(=O)N[C@H]1C[C@@H](O)[C@@H](NCCN)NC(=O)[C@@H]2[C@@H](O)CCN2C(=O)[C@H]([C@H](O)CCN)NC(=O)[C@H]([C@H](O)[C@@H](O)c2ccc(O)cc2)NC(=O)[C@@H]2C[C@@H](O)CN2C(=O)[C@H]([C@@H](C)O)NC1=O", "note": "[CASPOFUNGIN]", "values": [{"measurement": "fold change (FC)", "setting": "Aspergillus fumigatus [1]", "result": -1.07}, {"measurement": "fold change (FC)", "setting": "Aspergillus fumigatus [2]", "result": -2.6}, {"measurement": "fold change (FC)", "setting": "Aspergillus fumigatus [3]", "result": -1}, {"measurement": "fold change (FC)", "setting": "Aspergillus fumigatus [4]", "result": 2.3}, {"measurement": "fold change (FC)", "setting": "Aspergillus fumigatus [5]", "result": -1.15}, {"measurement": "fold change (FC)", "setting": "Aspergillus fumigatus [6]", "result": 5.3}, {"measurement": "fold change (FC)", "setting": "Aspergillus fumigatus [7]", "result": -2.3}, {"measurement": "minimal effective concentration", "setting": "Aspergillus fumigatus [8]", "result": "> 16", "unit": "µg/mL"}, {"measurement": "fold change (FC)", "setting": "Aspergillus fumigatus [9]", "result": -1.15}, {"measurement": "fold change (FC)", "setting": "Aspergillus fumigatus [10]", "result": -5.2}, {"measurement": "fold change (FC)", "setting": "Aspergillus fumigatus [11]", "result": -2.1}, {"measurement": "fold change (FC)", "setting": "Aspergillus fumigatus [12]", "result": -12.1}, {"measurement": "fold change (FC)", "setting": "Aspergillus fumigatus [13]", "result": -2.1}, {"measurement": "Activity", "setting": "Aspergillus fumigatus [14]", "result": "inactive"}, {"measurement": "fold change (FC)", "setting": "Aspergillus fumigatus [15]", "result": 3.5}, {"measurement": "fold change (FC)", "setting": "Aspergillus fumigatus [16]", "result": -1.15}, {"measurement": "fold change (FC)", "setting": "Aspergillus fumigatus [17]", "result": 1.52}]}
